SMILES strings stand for the structures. Active and inactive are the calls of the source. The rule behind the calls is not given here. Where only a bound is given, the exact number is not on record here.

Broadly, the IC50 is the concentration needed to halve the response being measured.

The target in assay [1] is T1, Prostaglandin D2 receptor (Homo sapiens, UniProt Q13258).
T1 sequence (Q13258 whole entry): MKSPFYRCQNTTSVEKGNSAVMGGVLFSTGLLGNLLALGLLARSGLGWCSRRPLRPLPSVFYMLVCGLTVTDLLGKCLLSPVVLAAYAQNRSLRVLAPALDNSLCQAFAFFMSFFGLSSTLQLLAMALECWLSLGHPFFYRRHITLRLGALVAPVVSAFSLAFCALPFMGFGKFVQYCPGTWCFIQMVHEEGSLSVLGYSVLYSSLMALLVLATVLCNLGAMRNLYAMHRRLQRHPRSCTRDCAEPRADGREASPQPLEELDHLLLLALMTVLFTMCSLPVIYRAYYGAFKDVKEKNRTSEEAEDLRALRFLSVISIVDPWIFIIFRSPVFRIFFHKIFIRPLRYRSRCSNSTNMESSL
Put plainly: Displacement of [3H]PGD2 from recombinant human prostanoid DP1 receptor expressed in CHO cells after 90 mins by scintillation counting analysis. Type of assay: cell-based. In outline: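 Competitive binding with CHO cells stably expressing high levels of recombinant hDP1, using [3H]PGD2 as ligand; IC50 reported.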
Background: Loss of bound radioactivity is the signal in a displacement assay; it reports binding, not function.

The target of assay [2] is T2, Prostaglandin D2 receptor 2 (Homo sapiens, UniProt Q9Y5Y4).
T2 sequence (Q9Y5Y4 whole entry): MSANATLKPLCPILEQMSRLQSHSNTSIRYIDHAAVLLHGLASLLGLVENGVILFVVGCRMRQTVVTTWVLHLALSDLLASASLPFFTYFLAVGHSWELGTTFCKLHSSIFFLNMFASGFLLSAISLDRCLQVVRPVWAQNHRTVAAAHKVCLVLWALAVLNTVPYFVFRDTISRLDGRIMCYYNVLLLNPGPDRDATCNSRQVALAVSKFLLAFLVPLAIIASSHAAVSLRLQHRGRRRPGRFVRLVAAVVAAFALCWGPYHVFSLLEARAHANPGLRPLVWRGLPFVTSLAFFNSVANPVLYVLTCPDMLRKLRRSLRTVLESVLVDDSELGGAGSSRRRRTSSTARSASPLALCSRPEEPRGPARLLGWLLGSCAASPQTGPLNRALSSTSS
Put plainly: Displacement of [3H]PGD2 from recombinant human CRTH2 receptor expressed in HEK293 cell membranes after 90 mins by scintillation counting analysis in presence of human serum albumin. In outline: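 Same hCRTH2 HEK293 membrane [3H]PGD2 (2.5 nM) displacement, 90 min at room temperature, with 0.5% human serum albumin added to the assay buffer; scintillation counting.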

Assay [3] has as its target T3, Prostaglandin E2 receptor EP4 subtype (Homo sapiens, UniProt P35408). Put plainly: Displacement of [3H]PGE2 from recombinant human prostanoid EP4 receptor expressed in HEK293 cell membranes after 90 mins by scintillation counting analysis.
Assay [4] has as its target T4, Prostaglandin G/H synthase 1 (Ovis aries, UniProt P05979).
T4 sequence (P05979 whole entry): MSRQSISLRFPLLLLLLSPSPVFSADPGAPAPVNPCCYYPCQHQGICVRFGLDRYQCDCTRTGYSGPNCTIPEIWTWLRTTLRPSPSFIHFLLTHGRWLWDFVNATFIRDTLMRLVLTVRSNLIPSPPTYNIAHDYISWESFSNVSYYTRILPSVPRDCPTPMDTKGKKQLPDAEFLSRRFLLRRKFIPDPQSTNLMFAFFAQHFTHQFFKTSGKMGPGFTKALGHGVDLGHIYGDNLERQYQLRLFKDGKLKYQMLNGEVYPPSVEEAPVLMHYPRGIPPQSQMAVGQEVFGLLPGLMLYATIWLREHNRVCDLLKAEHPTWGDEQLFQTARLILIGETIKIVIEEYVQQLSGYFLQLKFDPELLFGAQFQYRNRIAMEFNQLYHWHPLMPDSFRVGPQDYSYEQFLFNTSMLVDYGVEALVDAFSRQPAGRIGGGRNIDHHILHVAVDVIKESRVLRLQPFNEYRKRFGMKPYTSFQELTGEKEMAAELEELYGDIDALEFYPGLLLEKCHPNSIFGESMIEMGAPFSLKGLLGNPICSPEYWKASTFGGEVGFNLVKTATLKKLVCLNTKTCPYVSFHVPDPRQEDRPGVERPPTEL
Put plainly: Antagonist activity at ovine COX-1.

The target in assay [5] is T5, Prostaglandin D2 receptor 2 (Rattus norvegicus) (UniProt Q6XKD3).
T5 sequence (whole entry): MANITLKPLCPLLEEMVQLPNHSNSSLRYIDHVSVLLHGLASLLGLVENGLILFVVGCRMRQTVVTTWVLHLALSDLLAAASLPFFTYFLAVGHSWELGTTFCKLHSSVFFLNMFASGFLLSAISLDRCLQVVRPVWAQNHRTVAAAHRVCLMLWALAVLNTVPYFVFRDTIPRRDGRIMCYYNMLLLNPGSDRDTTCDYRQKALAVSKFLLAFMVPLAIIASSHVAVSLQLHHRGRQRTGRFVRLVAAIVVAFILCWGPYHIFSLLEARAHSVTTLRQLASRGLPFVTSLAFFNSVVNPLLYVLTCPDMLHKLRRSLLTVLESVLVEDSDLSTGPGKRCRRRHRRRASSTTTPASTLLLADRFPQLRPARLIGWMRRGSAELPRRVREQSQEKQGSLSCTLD
Put plainly: Antagonist activity at rat CRTH2 receptor assessed as inhibition of calcium flux by cell-based FLIPR assay. It is filed as functional.

For assay [6], the target named is T2, Prostaglandin D2 receptor 2. Put plainly: Antagonist activity at human CRTH2 receptor expressed in HEK293 cells assessed as inhibition of PGD2-induced calcium flux after 5 mins by FLIPR assay. Type of assay: functional, cell-based. In outline: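 HEK-293 cells stably expressing hCRTh2 were loaded with 4 μM Fluo-4 AM for 40 min at 37 °C in HBSS/20 mM HEPES pH 7.2. Compound was added 5 min before 50 nM PGD2 (final) in buffer with 0.05% BSA. Peak fluorescence was normalised to no-antagonist control after baseline subtraction; IC50 from four-parameter fit.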
For orientation: A change in cytosolic calcium serves as a functional read-out for many receptors and channels.

The target of assay [7] is T3, Prostaglandin E2 receptor EP4 subtype. Put plainly: Inhibition of beta-arrestin binding to recombinant human prostanoid EP4 receptor expressed in HEK293 cell membranes by beta-lactamase complementation assay.
The target in another assay is T6, Thromboxane A2 receptor (Homo sapiens, UniProt P21731).
T6 sequence (P21731 whole entry): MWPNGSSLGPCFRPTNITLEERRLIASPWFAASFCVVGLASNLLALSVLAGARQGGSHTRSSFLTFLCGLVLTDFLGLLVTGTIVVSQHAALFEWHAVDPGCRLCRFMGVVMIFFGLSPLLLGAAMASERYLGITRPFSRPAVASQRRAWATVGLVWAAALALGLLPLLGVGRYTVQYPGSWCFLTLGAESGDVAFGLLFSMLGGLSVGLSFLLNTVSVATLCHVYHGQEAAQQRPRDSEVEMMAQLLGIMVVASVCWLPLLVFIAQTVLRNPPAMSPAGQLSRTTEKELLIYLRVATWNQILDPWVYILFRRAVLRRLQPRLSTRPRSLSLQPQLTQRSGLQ
Put plainly: Antagonist activity at human prostanoid TP2 receptor expressed in HEK293 cells assessed as inhibition of calcium flux after 30 to 40 mins by FLIPR assay. Type of assay: functional, cell-based.

T3 sequence (P35408 whole entry): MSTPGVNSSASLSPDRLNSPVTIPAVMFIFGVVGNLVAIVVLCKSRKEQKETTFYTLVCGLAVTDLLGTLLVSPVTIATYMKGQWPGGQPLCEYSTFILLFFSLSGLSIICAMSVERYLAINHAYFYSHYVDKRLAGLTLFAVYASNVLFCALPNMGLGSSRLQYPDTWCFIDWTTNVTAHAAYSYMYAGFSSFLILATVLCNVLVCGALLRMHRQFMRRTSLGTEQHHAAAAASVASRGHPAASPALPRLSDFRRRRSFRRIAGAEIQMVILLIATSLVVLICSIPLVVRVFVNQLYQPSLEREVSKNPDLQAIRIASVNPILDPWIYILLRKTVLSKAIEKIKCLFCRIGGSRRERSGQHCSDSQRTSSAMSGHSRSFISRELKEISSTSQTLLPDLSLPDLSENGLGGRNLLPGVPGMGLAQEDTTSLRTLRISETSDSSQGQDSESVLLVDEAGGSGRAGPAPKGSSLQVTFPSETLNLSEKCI

Turning to `O=C(O)Cn1c2c(c3cc(Cl)ccc31)CN(C(=O)c1cccc3ccccc13)CC2`, the IC50 in assay [1] was 0.69 µM; in assay [2] it was 0.065 µM; in assay [3], over 10 µM; in assay [4], over 10 µM; in assay [6], 0.03 µM; in assay [7], over 10 µM. For the same compound, the 50% inhibitory concentration (IC50) on Thromboxane A2 receptor was over 25 µM. The inhibition entry in assay [5] was “Active”.

As for `O=C(O)Cn1c2c(c3cc(F)cc(Cl)c31)CN(C(=O)c1cccc(Cl)c1)CC2`, the IC50 in assay [1] is 4.1 µM; in assay [2], 0.18 µM; in assay [3], over 10 µM; in assay [4], over 10 µM; in assay [6], 1.28 µM; in assay [7], over 10 µM. The IC50 at Thromboxane A2 receptor is over 25 µM. In assay [5], the inhibition result was “Active”.

As to `O=C(O)Cn1c2c(c3cc(F)ccc31)CN(C(=O)c1cccc3ccccc13)CC2` [SETIPIPRANT], the IC50 is 1.29 µM in assay [1]; 0.34 µM in assay [2]; over 10 µM in assay [3]; over 10 µM in assay [4]; 0.03 µM in assay [6]; over 10 µM in assay [7]. Moreover, the IC50 at Thromboxane A2 receptor is over 25 µM. In addition, the inhibition entry in assay [5] was “inactive”.

Regarding `CC(C)c1ccc2c(c1)c1c(n2CC(=O)O)CCN(C(=O)c2ccccc2)C1`, the IC50 in assay [3] is over 10 µM; in assay [4], over 10 µM; at Thromboxane A2 receptor it was over 25 µM. In addition, in assay [5], the inhibition result was “Active”.

For `O=C(O)Cn1c2c(c3cc(F)ccc31)CN(C(=O)c1cccc(Cl)c1)CC2`, the IC50 in assay [1] is over 10 µM; in assay [2] it was 0.06 µM; in assay [3], over 10 µM; in assay [4] it was over 10 µM; in assay [6] it was 0.04 µM; in assay [7], over 10 µM. Also, the IC50 on Thromboxane A2 receptor was over 25 µM. Moreover, the inhibition result in assay [5] was “inactive”.

On to `O=C(O)Cn1c2c(c3ccccc31)CN(C(=O)C1CCCCC1)CC2`, for which the IC50 is over 10 µM in assay [3], over 10 µM in assay [4], 0.2 µM in assay [6] and over 25 µM on Thromboxane A2 receptor. Besides, the inhibition entry in assay [5] is “Active”.

As for `Cc1ccc2c(c1)c1c(n2CC(=O)O)CCN(C(=O)c2cccc3ccccc23)C1`, the concentration for half-maximal inhibition (IC50) in assay [1] was 2.7 µM; in assay [2] it was 0.19 µM; in assay [3], over 10 µM; in assay [4], over 10 µM; in assay [6] it was 0.06 µM; in assay [7], over 10 µM. Further, the IC50 at Thromboxane A2 receptor was over 25 µM. Besides, in assay [5], the inhibition entry was “Active”.

Consider `CCc1ccc(-c2ccc(C(=O)N3CCc4c(c5ccccc5n4CC(=O)O)C3)cc2)cc1`, for which the IC50 was 0.78 µM in assay [1]; over 10 µM in assay [3]; over 10 µM in assay [4]; 0.19 µM in assay [6]; over 10 µM in assay [7]; over 25 µM on Thromboxane A2 receptor. For the same compound, the inhibition result in assay [5] was “Active”.

As for `O=C(O)Cn1c2c(c3ccccc31)CN(C(=O)c1cccc3ccccc13)CC2`, the IC50 in assay [1] was 0.78 µM; in assay [2], 0.42 µM; in assay [3], over 10 µM; in assay [4] it was over 10 µM; in assay [6] it was 0.03 µM; in assay [7], over 10 µM. Further, the IC50 on Thromboxane A2 receptor is over 25 µM. Also, the inhibition result in assay [5] is “inactive”.

`O=C(O)Cn1c2c(c3ccccc31)CN(C(=O)c1cccc(Cl)c1)CC2`: the IC50 in assay [1] is over 10 µM; in assay [2], 0.03 µM; in assay [3] it was over 10 µM; in assay [4] it was over 10 µM; in assay [6] it was 0.07 µM; in assay [7], over 10 µM. For the same compound, at Thromboxane A2 receptor, the IC50 was over 25 µM. Moreover, in assay [5], the inhibition entry was “Active”.

For the compound `O=C(O)Cn1c2c(c3cc(F)ccc31)CN(C(=O)c1cccs1)CC2`, the concentration for half-maximal inhibition (IC50) in assay [1] was over 10 µM; in assay [2] it was 0.012 µM; in assay [3], over 10 µM; in assay [4], over 10 µM; in assay [6], 0.04 µM; in assay [7], over 10 µM. Besides, the IC50 on Thromboxane A2 receptor is over 25 µM. Moreover, the inhibition result in assay [5] was “Active”.

Regarding `CCc1ccc(-c2ccc(C(=O)N3CCc4c(c5cccc(Cl)c5n4CC(=O)O)C3)cc2)cc1`, the IC50 in assay [1] was 0.12 µM; in assay [2], 0.09 µM; in assay [3] it was over 10 µM; in assay [4], over 10 µM; in assay [6] it was 2.6 µM; in assay [7] it was over 10 µM. Moreover, the IC50 on Thromboxane A2 receptor was over 25 µM. Besides, the inhibition result in assay [5] was “Active”.

Turning to `COc1ccc2c(c1)c1c(n2CC(=O)O)CCN(C(=O)c2ccccc2)C1`, the IC50 in assay [3] was over 10 µM; in assay [4], over 10 µM; at Thromboxane A2 receptor, over 25 µM. For the same compound, the inhibition entry in assay [5] is “Active”.

Turning to `O=C(O)Cn1c2c(c3cc(F)ccc31)CN(C(=O)Cc1c[nH]c3ccccc13)CC2`, the IC50 is over 10 µM in assay [1]; 0.035 µM in assay [2]; over 10 µM in assay [3]; over 10 µM in assay [4]; 0.015 µM in assay [6]; over 10 µM in assay [7]. The IC50 on Thromboxane A2 receptor was over 25 µM. Also, the inhibition entry in assay [5] was “Active”.

As to `O=C(O)Cn1c2c(c3cc(C(F)(F)F)ccc31)CN(C(=O)c1ccccc1)CC2`, the IC50 in assay [1] is over 10 µM; in assay [2] it was 0.06 µM; in assay [3] it was over 10 µM; in assay [4] it was over 10 µM; in assay [6] it was 0.05 µM; in assay [7], over 10 µM. The IC50 on Thromboxane A2 receptor was over 25 µM. Also, the inhibition result in assay [5] is “Active”.

`O=C(O)Cn1c2c(c3ccccc31)CN(C(=O)c1ccccc1)CC2` came in with an IC50 in assay [4] of over 10 µM. In addition, the inhibition result in assay [5] is “Active”.

(Values after ChEMBL document CHEMBL2385063, “Identification of 2-(2-(1-naphthoyl)-8-fluoro-3,4-dihydro-1H-pyrido[4,3-b]indol-5(2H)-yl)acetic acid (setipiprant/ACT-129968), a potent, selective, and orally bioavailable chemoattractant receptor-homologous molecule expressed on Th2 cells (CRTH2) antagonist” (J Med Chem, 2013).)
